Sampled rows, rich in hits. Any-hit rate of the full collection: about 6.7%.
NR3A LBD binder = modulates the human NR3A ligand-binding domain; NR3A LBD differential scanning fluorimetry, Tm shift; 0% = protein alone, 100% = glycine-bound protein; Tm shift relative to glycine control, % at 25 µM; 340,000 compounds, 2.5% hits; AID 1259313;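 active = melting temperature shift of at least 10% of the positive control shift, at one fixed dose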
PREPL inhibitor = inhibitors of human prolyl oligopeptidase-like enzyme PREPL | recombinant PREPL, fluorescence polarization activity-based probe | inhibition, % at 5.96 µM | 320,000 compounds, 0.68% hits; in the data active = inhibition above about 43%;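 also: 0% = enzyme with DMSO and 100% = wells lacking enzyme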
Target sequence (Q4J6C6 whole entry, looked up): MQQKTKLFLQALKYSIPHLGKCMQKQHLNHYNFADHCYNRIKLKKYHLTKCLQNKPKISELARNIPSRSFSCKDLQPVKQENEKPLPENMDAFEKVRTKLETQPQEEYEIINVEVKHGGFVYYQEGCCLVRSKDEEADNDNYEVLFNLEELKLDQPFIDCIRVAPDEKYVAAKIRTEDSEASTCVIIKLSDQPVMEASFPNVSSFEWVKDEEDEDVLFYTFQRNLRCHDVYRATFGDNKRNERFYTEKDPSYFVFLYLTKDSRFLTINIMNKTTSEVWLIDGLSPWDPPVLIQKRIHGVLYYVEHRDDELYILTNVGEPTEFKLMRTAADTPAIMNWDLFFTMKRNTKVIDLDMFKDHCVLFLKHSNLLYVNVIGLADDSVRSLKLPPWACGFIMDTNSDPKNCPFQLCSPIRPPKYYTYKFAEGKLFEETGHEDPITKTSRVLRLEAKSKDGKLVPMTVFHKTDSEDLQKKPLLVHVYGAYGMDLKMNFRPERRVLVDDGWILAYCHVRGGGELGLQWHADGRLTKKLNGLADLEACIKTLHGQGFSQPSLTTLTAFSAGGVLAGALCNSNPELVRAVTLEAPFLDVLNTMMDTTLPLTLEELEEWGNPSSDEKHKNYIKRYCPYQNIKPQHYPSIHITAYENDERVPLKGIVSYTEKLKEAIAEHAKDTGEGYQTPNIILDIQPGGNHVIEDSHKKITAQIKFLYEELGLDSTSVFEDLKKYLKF
Beta apoptosis = beta cell apoptosis inhibition; INS-1E cytokine-induced death, ATP luminescence, 48 h; percent of positive-control rescue, neutral wells zero; protection from apoptosis, % (no concentration beside the values); 300,000 compounds, 0.8% hits; AID 435005;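 active = Every replicate reaches about 75%, or at least half do and their mean reaches it too, limit read from the data; inconclusive = At least half of replicates reach the limit but their mean does not; inactive = Under half of replicates reach the limit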;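 also: 0% = cytokine-treated negative control wells and 100% = positive control rescue; higher means more ATP so stronger rescue from cytokine killing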
CSC inhib = cancer stem cell inhibition; 300,000 compounds, 1.1% hits; inhibition, % at 7.5 µM; cancer stem cell-like cells viability, luminescence; in the data active = inhibition above about 75%; inconclusive = no clear call, values can overlap the other calls; tested in HMLE shEcad cells
CHOP inhibitor = blocks CHOP induction under ER stress. CHO-K1 CHOP-promoter luciferase, tunicamycin-induced, 15-18 h. inhibition, % at 10 µM. AID 2732. 220,000 compounds, 3.8% hits;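 active = compounds that reduced the stress-induced luciferase reporter signal by more than about 70% of percent inhibition, limit read from the data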;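 also: 0% = tunicamycin plus vehicle and 100% = wells without tunicamycin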
T cruzi repl = blocks replication of Trypanosoma cruzi | T. cruzi beta-gal in NIH3T3, luminescence, 90 h | 300,000 compounds, 1.4% hits | AID 1885 | inhibition, % (no concentration beside the values);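 active = mean inhibition across valid replicates above about 55%, limit read from the data; inconclusive = mean below that limit but half or more replicates reach it; inactive = mean below it, under half of replicates reach it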;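 also: signal also drops with host cell toxicity which is not excluded here; 0% = plate median of DMSO wells and 100% = zero luminescence signal; higher percent means less beta-gal luminescence so fewer parasites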
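assay system = mouse NIH/3T3 fibroblasts infected with β-gal-expressing T. cruzi Tulahuen C4 | input = 5,000 NIH/3T3 host cells per well | buffer or medium = DMEM plus 2% FBS | timing = 3 h host attachment, then at least 90 h co-culture | measured by = GalScreen luminescence, 60 min | evaluation = luminescence reflecting intracellular parasite burden, expressed as percent inhibition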
CHOP inh conf = confirmation of CHOP induction inhibitors | shares compounds with CHOP inhibitor | CHO-CHOP promoter luciferase reporter, tunicamycin-induced, luminescence | inhibition, % at 10 µM | 2,100 compounds, 45% hits | AID 504437;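 active = mean of three repeat readings of reporter signal inhibition above a set limit, cut at about 70% in these data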;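 also: 0% = tunicamycin plus vehicle and 100% = wells lacking tunicamycin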
Starred values were filed as active, the others as inactive; ? = inconclusive; . = no result given; + = active, no number.

SMILES	NR3A LBD binder	PREPL inhibitor	Beta apoptosis	CSC inhib	CHOP inhibitor	T cruzi repl	CHOP inh conf
Cc1cccc(OCCC(=O)Nc2ccc(N3CCOCC3)cc2N2CCOCC2)c1	-1	22	-2	.	.	.	.
N=c1n(Cc2ccccc2)c2ccccc2n1CC(O)COc1ccc(Cl)cc1Cl (centres undefined)	-1	.	.	.	109*	19	92*
O=C1C(Cl)=C(Nc2ccccc2)C(=O)c2ccccc21	1	5	66	112*	112*	?	127*
O=C(CSc1ncnc2[nH]ncc12)Nc1nc(-c2ccc(F)c(F)c2)cs1	20*	-17	11	9	99*	17	116*
Cc1ccc(CNC(=O)c2cc(Cl)cc(Cl)c2)n1C	-1	0	-2	-7	.	-3	.
CCN=C1S/C(=C\c2cn(CC)c3ccccc23)C(=O)N1CC	-30	20	1	.	7	35	.
COc1cccc(C2/C(=C(\O)c3ccc4c(c3)OCCO4)C(=O)C(=O)N2Cc2cccnc2)c1 (centres undefined)	-3	14	-1	3	.	-4	.
Cc1cc(C2(c3ccc(O)c(C)c3)C(=O)Nc3ccccc32)ccc1O	6	0	5	?	105*	28	119*
O=c1cc(CN2CCN(Cc3ccccc3)CC2)c2ccc(O)c(O)c2o1	1	32	-3	23	.	51	.
Cc1ccc(O)c(C(=O)CC(=O)c2cccc(F)c2)c1	-2	-21	4	8	108*	-8	53
O=C(NC(=S)Nn1cnnc1)c1cccc(Br)c1	-2	-5	2	-13	10	3	.
CC(C)(CO)NC(=S)NCc1ccco1	0	5	-1	-3	-17	-14	.
O=C(Nc1ccccc1)Nc1nc(-c2ccc(F)cc2)cs1	6	5	11	-12	106*	17	8
CCOC(=O)C1(Cc2cccc(F)c2)CCN(C(=O)c2ccoc2C)CC1	-7	4	-1	-12	14	0	.
Oc1ccc(N=Nc2cccc(C(F)(F)F)c2)cc1C=Nc1ccc(N2CCOCC2)cc1	-8	29	24	72	104*	1	73*
CC(C)(C)c1ccc(OCCNC(=S)Nc2ccccc2)cc1	7	10	14	28	104*	2	72*
COc1ccc2c(=O)c(-c3cnn(-c4ccccc4)c3)c(C)oc2c1	1	1	5	14	7	-7	.
Nc1c(C(=O)Nc2ccccc2)sc2nc(-c3ccco3)ccc12	-11	17	3	29	-21	-22	.
Cc1ccccc1Nc1nnc(SCc2nc3ccccc3c(=O)[nH]2)s1	.	-1	7	-9	32	-6	.
Cc1ccc(-n2sc3ccccc3c2=O)cc1	3	8	25	17	106*	74*	30
O=C(O)[C@H]1CCCC[C@H]1C(=O)Nc1ccc(S(=O)(=O)N2CCOCC2)cc1	-1	0	-5	.	.	-22	.
COc1ccc(C(=O)c2c(C(F)(F)F)oc3c2C(=O)c2ccccc2C3=O)cc1	-7	17	115*	106*	106*	?	117*
Cc1cccc(OCCn2c(NC(=O)c3ccco3)nc3ccccc32)c1	-7	-33	50	24	104*	60*	-12
Cc1ccc(-c2nn(-c3ccccc3)cc2/C=N/NC(=O)c2ccc(Br)o2)cc1	-5	16	136*	29	104*	23	121*
CCCn1c(=S)[nH]c2cc(C(=O)N3CCc4ccccc4C3)ccc2c1=O	-2	1	-4	12	102*	9	14
CCOC(=O)c1c(-c2ccc(C)o2)csc1NC(=S)NC(=O)c1ccccc1Br	3	-17	-1	35	15	37	.
CCn1c(SCC(=O)Nc2cccc(S(=O)(=O)N(C)c3ccccc3)c2)nnc1C1CC1	-1	12	-3	.	.	.	.
CC(C)(c1ccccc1)c1ccc(OCCN2CCOCC2)cc1	0	-4	-8	26	.	6	.

High-throughput results from PubChem.
